Assay results reported in ChEMBL document CHEMBL3421599, “Diterpene alkaloids with an aza-ent-kaurane skeleton from Isodon rubescens” (J Nat Prod, 2015).

Key:
[1] = Cytotoxicity against human HL60 cells after 48 hrs by MTT assay; assay type: functional, cell-based, HL-60
In short: (§1)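 Cells seeded at 5000 to 10 000 per well, exposed to compounds at a range of concentrations for 48 h at 37 °C. MTT then added for 4 h at 37 °C under 5% CO2. Formazan dissolved in 10% SDS and absorbance read at 595 nm. Each concentration tested in triplicate. IC50 derived by the Reed and Muench method, with cisplatin as positive control.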

SMMC-7721 = test: Cytotoxicity against human SMMC7721 cells after 48 hrs by MTT assay; assay type: functional, cell-based; in short: as §1
SW480 = test: Cytotoxicity against human SW480 cells after 48 hrs by MTT assay; assay type: functional, cell-based; in short: as §1
MCF7 = test: Cytotoxicity against human MCF7 cells after 48 hrs by MTT assay; assay type: functional, cell-based; in short: as §1
A549 = test: Cytotoxicity against human A549 cells after 48 hrs by MTT assay; assay type: functional, cell-based; in short: as §1
[2] = Homo sapiens, HL-60, 48 h, read-out: IC50
[3] = Homo sapiens, SMMC-7721, 48 h, read-out: IC50
[4] = Homo sapiens, SW480, 48 h, read-out: IC50
[5] = Homo sapiens, MCF7, 48 h, read-out: IC50
[6] = Homo sapiens, A549, 48 h, read-out: IC50

Structure (SMILES)	IC50 [1, 2] [µM]	IC50 (SMMC-7721; [3]) [µM]	IC50 (SW480; [4]) [µM]	IC50 (MCF7; [5]) [µM]	IC50 (A549; [6]) [µM]	IC50 ([1]; hl-60)	IC50 (SMMC-7721; smmc-7721)	IC50 (SW480; sw480)	IC50 (MCF7; mcf7)	IC50 (A549; a549)
C=C1C(=O)[C@]23[C@H](O)[C@H]1CC[C@H]2[C@@]12C=N[C@@]3(O)[C@@H](O)[C@@H]1C(C)(C)CC[C@@H]2O	> 40	> 40	> 40	> 40	> 40					
C=C1C(=O)[C@]23[C@H](O)[C@H]1CC[C@H]2[C@@]12CO[C@]3(O)[C@@H](O)[C@@H]1C(C)(C)CC[C@@H]2O [ORIDONIN]	7.2	7.2	7.2	7.2	7.2					
C=C1C(=O)O[C@H]2C[C@@H]1C[C@H]1[C@@H]2[C@@]23C(OC)O[C@@]1(O)[C@@H](O)[C@@H]2C(C)(C)CC[C@@H]3O (stereo not given in full)						Active	Active	Active	Active	Active
C=C1C(=O)OC2CC1C[C@H]1[C@@H]2[C@@]23C=NC1(O)[C@@H](O)[C@@H]2C(C)(C)CC[C@@H]3O						Not Active	Not Active	Not Active	Not Active	Not Active
